Source: ChEMBL document CHEMBL3124806, “Imidazopyridine-fused [1,3]-diazepinones: synthesis and antiproliferative activity” (Eur J Med Chem, 2014)

Experiments:
Ovis aries = species: Ovis aries; experiment: Inhibition of sheep brain tubulin polymerization at 100 uM after 40 mins by DAPI staining-based fluorescence assay
Procedure, shortened: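 Microtubular protein was purified from sheep brain by two assembly/disassembly cycles (37 °C/0 °C) in MES buffer (100 mM MES pH 6.6, 1 mM EGTA, 0.5 mM MgCl₂). Compound in DMSO was added to 10 µM tubulin with 10 µM DAPI and incubated 40 min at RT. GTP (1 mM) was then added, and assembly was followed by DAPI fluorescence at 37 °C.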

BT-549 = experiment: Cytotoxicity against human BT549 cells assessed as cell growth at 10 uM after 48 hrs by SRB assay relative to untreated control; format: functional; details: BT-549, 48 h, read-out: Activity
Procedure, shortened: (§1)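 NCI-60 panel screen at a single concentration of 10 μM with 48 h incubation. Cell density measured by sulforhodamine B protein-binding dye and read spectrophotometrically. Growth expressed as percent of untreated control cells.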

SF-539 = experiment: Cytotoxicity against human SF539 cells assessed as cell growth at 10 uM after 48 hrs by SRB assay relative to untreated control; format: functional; details: SF-539, 48 h, read-out: Activity
Procedure, shortened: (§2)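 NCI-60 one-dose screen: each agent added at 10 µM, cultures incubated 48 h. Endpoint by sulforhodamine B protein-binding dye read spectrophotometrically; growth expressed as percent of untreated control cells.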

HCC 2998 = experiment: Cytotoxicity against human HCC2998 cells assessed as cell growth at 10 uM after 48 hrs by SRB assay relative to untreated control; format: functional; details: HCC 2998, 48 h, read-out: Activity; procedure, shortened: as §1
SNB-75 = experiment: Cytotoxicity against human SNB75 cells assessed as cell growth at 10 uM after 48 hrs by SRB assay relative to untreated control; format: functional; details: SNB-75, 48 h, read-out: Activity
Procedure, shortened: (§3)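 NCI-60 single-dose screen. Compounds were added to the cultures at 10 μM and incubated for 48 h. The end point was sulforhodamine B protein staining read spectrophotometrically. Growth is reported as percent of untreated control cells.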

SR = experiment: Cytotoxicity against human SR cells assessed as cell growth at 10 uM after 48 hrs by SRB assay relative to untreated control; format: functional; details: read-out: Activity; procedure, shortened: as §3
M14 = experiment: Cytotoxicity against human M14 cells assessed as cell growth at 10 uM after 48 hrs by SRB assay relative to untreated control; format: functional; details: M14, 48 h, read-out: Activity; procedure, shortened: as §1
A549 = experiment: Cytotoxicity against human A549 cells assessed as cell growth at 10 uM after 48 hrs by SRB assay relative to untreated control; format: functional; details: A549, 48 h, read-out: Activity; procedure, shortened: as §1
SK-MEL-28 = experiment: Cytotoxicity against human SK-MEL-28 cells assessed as cell growth at 10 uM after 48 hrs by SRB assay relative to untreated control; format: functional; details: SK-MEL-28, 48 h, read-out: Activity; procedure, shortened: as §3
HCT-15 = experiment: Cytotoxicity against human HCT15 cells assessed as cell growth at 10 uM after 48 hrs by SRB assay relative to untreated control; format: functional; details: HCT-15, 48 h, read-out: Activity; procedure, shortened: as §1
NCI-H226 = experiment: Cytotoxicity against human NCI-H226 cells assessed as cell growth at 10 uM after 48 hrs by SRB assay relative to untreated control; format: functional; details: NCI-H226, 48 h, read-out: Activity; procedure, shortened: as §2
SNB-19 = experiment: Cytotoxicity against human SNB19 cells assessed as cell growth at 10 uM after 48 hrs by SRB assay relative to untreated control; format: functional; details: SNB-19, 48 h, read-out: Activity; procedure, shortened: as §3
786-0 = experiment: Cytotoxicity against human […] cells assessed as cell growth at 10 uM after 48 hrs by SRB assay relative to untreated control; format: functional; details: 786-0, 48 h, read-out: Activity; procedure, shortened: as §1
SW-620 = experiment: Cytotoxicity against human SW620 cells assessed as cell growth at 10 uM after 48 hrs by SRB assay relative to untreated control; format: functional; details: SW-620, 48 h, read-out: Activity; procedure, shortened: as §3
CAKI-1 = experiment: Cytotoxicity against human Caki1 cells assessed as cell growth at 10 uM after 48 hrs by SRB assay relative to untreated control; format: functional; details: CAKI-1, 48 h, read-out: Activity; procedure, shortened: as §1
A498 = experiment: Cytotoxicity against human A498 cells assessed as cell growth at 10 uM after 48 hrs by SRB assay relative to untreated control; format: functional; details: A498, 48 h, read-out: Activity; procedure, shortened: as §1
T47D = experiment: Cytotoxicity against human T47D cells assessed as cell growth at 10 uM after 48 hrs by SRB assay relative to untreated control; format: functional; details: read-out: Activity; procedure, shortened: as §3
[1] = Cytotoxicity against human OVCAR4 cells assessed as cell growth at 10 uM after 48 hrs by SRB assay relative to untreated control; format: functional; details: OVCAR-4, 48 h, read-out: Activity; procedure, shortened: as §2
SN12C = experiment: Cytotoxicity against human SN12C cells assessed as cell growth at 10 uM after 48 hrs by SRB assay relative to untreated control; format: functional; details: read-out: Activity; procedure, shortened: as §3
OVCAR-8 = experiment: Cytotoxicity against human OVCAR8 cells assessed as cell growth at 10 uM after 48 hrs by SRB assay relative to untreated control; format: functional; details: OVCAR-8, 48 h, read-out: Activity; procedure, shortened: as §2
[2] = Cytotoxicity against human UACC257 cells assessed as cell growth at 10 uM after 48 hrs by SRB assay relative to untreated control; format: functional; details: UACC-257, 48 h, read-out: Activity; procedure, shortened: as §3
NCI-H322M = experiment: Cytotoxicity against human NCI-H322M cells assessed as cell growth at 10 uM after 48 hrs by SRB assay relative to untreated control; format: functional; details: read-out: Activity; procedure, shortened: as §2
DU-145 = experiment: Cytotoxicity against human DU145 cells assessed as cell growth at 10 uM after 48 hrs by SRB assay relative to untreated control; format: functional; details: DU-145, 48 h, read-out: Activity; procedure, shortened: as §1
ACHN = experiment: Cytotoxicity against human ACHN cells assessed as cell growth at 10 uM after 48 hrs by SRB assay relative to untreated control; format: functional; details: read-out: Activity; procedure, shortened: as §1
HL-60(TB) = experiment: Cytotoxicity against human HL-60(TB) cells assessed as cell growth at 10 uM after 48 hrs by SRB assay relative to untreated control; format: functional; details: HL-60, 48 h, read-out: Activity
Procedure, shortened: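 NCI-60 human tumour cell line panel; a single 10 µM concentration was added to the cultures and incubated 48 h. Endpoint was sulforhodamine B protein-binding dye read spectrophotometrically, with growth reported as percent of untreated control cells.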

MDA-MB-435 = experiment: Cytotoxicity against human MDA-MB-435 cells assessed as cell growth at 10 uM after 48 hrs by SRB assay relative to untreated control; format: functional; details: MDA-MB-435, 48 h, read-out: Activity; procedure, shortened: as §2
[3] = Cytotoxicity against human OVCAR5 cells assessed as cell growth at 10 uM after 48 hrs by SRB assay relative to untreated control; format: functional; details: OVCAR-5, 48 h, read-out: Activity; procedure, shortened: as §2
[4] = Cytotoxicity against human Hs578T cells assessed as cell growth at 10 uM after 48 hrs by SRB assay relative to untreated control; format: functional; details: Hs-578T, read-out: Activity; procedure, shortened: as §1
NCI-H460 = experiment: Cytotoxicity against human NCI-H460 cells assessed as cell growth at 10 uM after 48 hrs by SRB assay relative to untreated control; format: functional; details: NCI-H460, 48 h, read-out: Activity; procedure, shortened: as §2

Structure (SMILES) | inhibition (Ovis aries) | growth at 10 µM (BT-549) | growth at 10 µM (SF-539) | growth at 10 µM (HCC 2998) | growth at 10 µM (SNB-75) | growth at 10 µM (SR) | growth at 10 µM (M14) | growth at 10 µM (A549) | growth at 10 µM (SK-MEL-28) | growth at 10 µM (HCT-15) | growth at 10 µM (NCI-H226) | growth at 10 µM (SNB-19) | growth at 10 µM (786-0) | growth at 10 µM (SW-620) | growth at 10 µM (CAKI-1) | growth at 10 µM (A498) | growth at 10 µM (T47D) | growth at 10 µM [1] | growth at 10 µM (SN12C) | growth at 10 µM (OVCAR-8) | further results
COc1ccc(C2=Nc3nc4ccccn4c3C(=O)[C@H](C)N2)cc1 | 20% | 85.7% | 97.3% | 97.8% | 81.9% | 80.4% | 95.4% | 106% | 105% | 85.2% | 86.9% | 99.1% | 98.5% | 106% | 93.5% | 105% | 97% | 98.4% | 97.7% | 97.4% | growth at 10 µM [2]: 96.1%; growth at 10 µM (NCI-H322M): 80.3%; growth at 10 µM (DU-145): 113%; growth at 10 µM (ACHN): 83.8%; growth at 10 µM (HL-60(TB)): 90.6%; growth at 10 µM (MDA-MB-435): 90.2%; growth at 10 µM [3]: 101%; growth at 10 µM [4]: 98.3%; growth at 10 µM (NCI-H460): 105%
C[C@H]1NC(c2ccc(Br)cc2)=Nc2nc3ccccn3c2C1=O | 26% | 75.5% | 95.5% | 112% | 89.3% | 77.7% | 99.2% | 99.6% | 97.5% | 97.1% | 85.7% | 92.5% | 89.1% | 97% | 93.2% | 87.6% | 85% | 111% | 94.6% | 94.5% | growth at 10 µM [2]: 101%; growth at 10 µM (NCI-H322M): 86.1%; growth at 10 µM (DU-145): 108%; growth at 10 µM (ACHN): 94%; growth at 10 µM (HL-60(TB)): 91.1%; growth at 10 µM (MDA-MB-435): 95.4%; growth at 10 µM [3]: 98.2%; growth at 10 µM [4]: 86.5%; growth at 10 µM (NCI-H460): 101%
